# Results as given in ChEMBL document CHEMBL1212735, “Metronidazole resistance in Prevotella spp. and description of a new nim gene in Prevotella baroniae” (2010).
# Columns and labels:
# Type in all cases: functional
# Prevotella bivia [1] = experiment: Antimicrobial activity against slow growing colonies of Prevotella bivia LBN 361 deficient in nim gene assessed as inhibition of growth at 48 hrs by agar dilution method; details: LBN 361, 48 h
# Outline: (§1)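 Metronidazole MIC by agar dilution per CLSI M11-A7 on brucella agar with 5% sheep blood, hemin and vitamin K1. Plates incubated anaerobically at 35°C and read at 48 h, with a second reading after a further 72 h. B. fragilis ATCC 25285T and B. thetaiotaomicron ATCC 29741 served as controls. Done in duplicate; EUCAST breakpoints applied (S ≤4, R ≥8 μg/ml).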
# Prevotella bivia [2] = experiment: Antimicrobial activity against Prevotella bivia LBN 331 deficient in nim gene assessed as inhibition of growth at 48 hrs by agar dilution method; details: LBN 331, 48 h
# Outline: (§2)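 Metronidazole MIC by agar dilution (CLSI M11-A7) on brucella agar with 5% sheep blood, hemin and vitamin K1. Plates were read after 48 h at 35°C under anaerobic conditions. Susceptible was MIC ≤ 4 μg/ml and resistant MIC ≥ 8 μg/ml (EUCAST). B. fragilis ATCC 25285T and B. thetaiotaomicron ATCC 29741 were run as controls. Duplicate assays.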
# Prevotella nanceiensis [3] = experiment: Antimicrobial activity against Prevotella nanceiensis LBN 293b deficient in nimI gene assessed as inhibition of growth after three consecutive subcultures on compound free medium by agar dilution method; details: Hoylesella nanceiensis
# Outline: (§3)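 Stability of induced resistance: metronidazole-selected isolates were subcultured three consecutive times on drug-free brucella blood agar (5% sheep blood, hemin, vitamin K1) under anaerobic conditions, then MIC was redetermined by CLSI agar dilution. Resistance was called stable if the MIC held within ±1 dilution. Duplicate experiments.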
# Prevotella bivia [4] = experiment: Antimicrobial activity against Prevotella bivia LBN 330 deficient in nim gene assessed as inhibition of growth at 48 hrs by agar dilution method; details: LBN 330, 48 h; outline: as §2
# Prevotella bivia [5] = experiment: Antimicrobial activity against Prevotella bivia LBP 52 deficient in nim gene assessed as inhibition of growth at 48 hrs by agar dilution method; details: LBP 52, 48 h; outline: as §2
# Prevotella baroniae [6] = experiment: Antimicrobial activity against Prevotella baroniae DSM 16972T expressing nimI gene assessed as inhibition of growth after several passages on plates containing increasing concentrations of compound by agar dilution method; details: Segatella baroniae
# Outline: (§4)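 Induction of metronidazole resistance: bacterial suspensions inoculated onto brucella blood agar (5% sheep blood, hemin, vitamin K1) containing metronidazole at increasing concentrations, grown anaerobically at 37°C. Colonies growing at the highest concentration were retested for MIC by CLSI agar dilution on the same agar. Duplicate experiments.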
# Prevotella baroniae [7] = experiment: Antimicrobial activity against Prevotella baroniae LBN 427 expressing nimI gene assessed as inhibition of growth after three consecutive subcultures on compound free medium by agar dilution method; details: Segatella baroniae; outline: as §3
# Prevotella baroniae [8] = experiment: Antimicrobial activity against Prevotella baroniae LBP 9 expressing nim gene assessed as inhibition of growth at 48 hrs by agar dilution method; details: Segatella baroniae, LBP 9, 48 h; outline: as §2
# Prevotella bivia [9] = experiment: Antimicrobial activity against Prevotella bivia LBN 467 deficient in nim gene assessed as inhibition of growth at 48 hrs by agar dilution method; details: LBN 467, 48 h; outline: as §2
# Prevotella bivia [10] = experiment: Antimicrobial activity against slow growing colonies of Prevotella bivia LBN 334 deficient in nim gene assessed as inhibition of growth at 48 hrs by agar dilution method; details: LBN 334, 48 h
# Outline: (§5)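 Slowly growing colonies inside the Etest inhibition zone, seen after prolonged incubation (an additional 72 h after the 48 h reading), were subcultured without antibiotic. They were then retested for metronidazole MIC by agar dilution on supplemented brucella blood agar under anaerobic conditions.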
# Prevotella bivia [11] = experiment: Antimicrobial activity against slow growing colonies of Prevotella bivia LBN 339 deficient in nim gene assessed as inhibition of growth at 48 hrs by agar dilution method; details: LBN 339, 48 h; outline: as §5
# Prevotella baroniae [12] = experiment: Antimicrobial activity against Prevotella baroniae LBP 19 expressing nim gene assessed as inhibition of growth at 48 hrs by agar dilution method; details: Segatella baroniae, LBP 19, 48 h; outline: as §2
# Prevotella baroniae [13] = experiment: Antimicrobial activity against Prevotella baroniae LBN 475 expressing nimI gene assessed as inhibition of growth after several passages on plates containing increasing concentration of compound by agar dilution method; details: Segatella baroniae; outline: as §4
# Prevotella baroniae [14] = experiment: Antimicrobial activity against Prevotella baroniae LBN 475 expressing nimI gene assessed as inhibition of growth after three consecutive subcultures on compound free medium by agar dilution method; details: Segatella baroniae; outline: as §3
# Prevotella bivia [15] = experiment: Antimicrobial activity against Prevotella bivia LBN 371 deficient in nim gene assessed as inhibition of growth at 48 hrs by agar dilution method; details: LBN 371, 48 h; outline: as §2
# Prevotella nanceiensis [16] = experiment: Antimicrobial activity against slow growing colonies of Prevotella nanceiensis LBN 298 deficient in nim gene assessed as inhibition of growth at 48 hrs by agar dilution method; details: Hoylesella nanceiensis, LBN 298, 48 h; outline: as §1
# Prevotella nanceiensis [17] = experiment: Antimicrobial activity against Prevotella nanceiensis LBN 410 deficient in nim gene assessed as inhibition of growth at 48 hrs by agar dilution method; details: Hoylesella nanceiensis, LBN 410, 48 h; outline: as §2
# Prevotella bivia [18] = experiment: Antimicrobial activity against Prevotella bivia LBN 371 deficient in nimI gene assessed as inhibition of growth after three consecutive subcultures on compound free medium by agar dilution method
# Outline: (§6)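 Resistance induction: bacterial suspensions were plated on supplemented brucella blood agar with rising metronidazole concentrations. Colonies from the highest concentration were tested by agar dilution. MIC was then redetermined after three consecutive subcultures on drug-free agar. Resistance counted as stable if the MIC held within ±1 dilution. Anaerobic growth at 37°C. Duplicate experiments.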
# Prevotella bivia [19] = experiment: Antimicrobial activity against Prevotella bivia LBN 339 deficient in nim gene assessed as inhibition of growth at 48 hrs by agar dilution method; details: LBN 339, 48 h; outline: as §2
# Prevotella baroniae [20] = experiment: Antimicrobial activity against Prevotella baroniae DSM 16972T expressing nim gene assessed as inhibition of growth at 48 hrs by agar dilution method; details: Segatella baroniae; outline: as §2
# Prevotella buccae = experiment: Antimicrobial activity against Prevotella buccae LBN 465 deficient in nimI gene assessed as inhibition of growth at 48 hrs by agar dilution method; details: Segatella buccae, LBN 465, 48 h
# Outline: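 Agar dilution MIC on brucella agar with 5% sheep blood, hemin and vitamin K1, following CLSI M11-A7. Plates read after 48 h at 35°C under anaerobic conditions, with B. fragilis ATCC 25285T and B. thetaiotaomicron ATCC 29741 as controls. Assays in duplicate. Isolates kept at −80°C in brucella broth with 15% glycerol. Interpretation used EUCAST breakpoints (S ≤4, R ≥8 μg/ml).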
# Prevotella bivia [21] = experiment: Antimicrobial activity against Prevotella bivia LBP 4 deficient in nim gene assessed as inhibition of growth at 48 hrs by agar dilution method; details: LBP 4, 48 h; outline: as §2
# Prevotella bivia [22] = experiment: Antimicrobial activity against Prevotella bivia LBN 467 deficient in nimI gene assessed as inhibition of growth after three consecutive subcultures on compound free medium by agar dilution method; outline: as §6
# Prevotella bivia [23] = experiment: Antimicrobial activity against slow growing colonies of Prevotella bivia LBN 464 deficient in nim gene assessed as inhibition of growth at 48 hrs by agar dilution method; details: LBN 464, 48 h; outline: as §1
# Prevotella bivia [24] = experiment: Antimicrobial activity against Prevotella bivia LBP 38 deficient in nim gene assessed as inhibition of growth at 48 hrs by agar dilution method; details: LBP 38, 48 h; outline: as §2
# Prevotella bivia [25] = experiment: Antimicrobial activity against Prevotella bivia LBN 350 deficient in nim gene assessed as inhibition of growth at 48 hrs by agar dilution method; details: LBN 350, 48 h; outline: as §2
structure (smiles),measurement,setting,value
Cc1ncc([N+](=O)[O-])n1CCO [METRONIDAZOLE],MIC,Prevotella bivia [1],32 µg/mL
same,MIC,Prevotella bivia [2],2 µg/mL
same,MIC,Prevotella nanceiensis [3],256 µg/mL
same,MIC,Prevotella bivia [4],2 µg/mL
same,MIC,Prevotella bivia [5],4 µg/mL
same,MIC,Prevotella baroniae [6],16 µg/mL
same,MIC,Prevotella baroniae [7],128 µg/mL
same,MIC,Prevotella baroniae [8],2 µg/mL
same,MIC,Prevotella bivia [9],16 µg/mL
same,MIC,Prevotella bivia [10],16 µg/mL
same,MIC,Prevotella bivia [11],16 µg/mL
same,MIC,Prevotella baroniae [12],1 µg/mL
same,MIC,Prevotella baroniae [13],256 µg/mL
same,MIC,Prevotella baroniae [14],256 µg/mL
same,MIC,Prevotella bivia [15],4 µg/mL
same,MIC,Prevotella nanceiensis [16],32 µg/mL
same,MIC,Prevotella nanceiensis [17],1 µg/mL
same,MIC,Prevotella bivia [18],> 256 µg/mL
same,MIC,Prevotella bivia [19],2 µg/mL
same,MIC,Prevotella baroniae [20],2 µg/mL
same,MIC,Prevotella buccae,0.5 µg/mL
same,MIC,Prevotella bivia [21],2 µg/mL
same,MIC,Prevotella bivia [22],> 256 µg/mL
same,MIC,Prevotella bivia [23],16 µg/mL
same,MIC,Prevotella bivia [24],2 µg/mL
same,MIC,Prevotella bivia [25],2 µg/mL
